2 proteins from ChEMBL document CHEMBL1142170, “Mechanism of activation of beta-D-2'-deoxy-2'-fluoro-2'-c-methylcytidine and inhibition of hepatitis C virus NS5B RNA polymerase” (Antimicrob Agents Chemother, 2007) can be followed below.

One may read the Km as the concentration of substrate that gives half-maximal velocity. One may read the kcat as the maximal rate divided by the concentration of active sites. For orientation: kcat/Km means the second-order rate constant that governs catalysis at low substrate concentration.

Holding throughout (assay type): cell-based
Substrate in series [1]: Nc1ccn([C@@H]2O[C@H](COP(=O)(O)O)[C@@H](O)[C@H]2O)c(=O)n1
The series can be described thus: (§1) Activity of human YMPK expressed in Huh7 cells assessed as phosphorylation by coupled enzyme assay. As to conditions: Huh-7. The gist of the method: (§2)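 Human YMPK cloned from Huh-7 cells, 37°C, coupled pyruvate kinase/lactate dehydrogenase assay following NADH at 340 nm. Tris-HCl pH 7.5, 1 mM ATP, MgCl2. Enzyme 80 nM with natural monophosphates, 200 nM with the analog monophosphate. Monophosphate substrate concentration varied, steady-state parameters as mean ± SD.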

Substrate in series [2]: C[C@@]1(F)[C@H](O)[C@@H](COP(=O)(O)O)O[C@H]1n1ccc(N)nc1=O
Described as §1. As to conditions: Huh-7. In a few lines:
as §2

Substrate in series [3]: Nc1ccn([C@H]2C[C@H](O)[C@@H](COP(=O)(O)O)O2)c(=O)n1
The description is as §1. As to conditions: Huh-7. The gist of the method:
as §2

Substrate in series [4]: O=c1ccn([C@@H]2O[C@H](COP(=O)(O)O)[C@@H](O)[C@H]2O)c(=O)[nH]1
The description is as §1. Particulars: Huh-7. In a few lines: as §2

Substrate in series [5]: Nc1ccn([C@@H]2O[C@H](COP(=O)(O)O)[C@@H](O)[C@H]2O)c(=O)n1
Briefly: (§3) Ratio of Kcat to Km for YMPK activity expressed in Huh7 cells. Particulars: Homo sapiens; Huh-7. The gist of the method: as §2

Substrate in series [6]: C[C@@]1(F)[C@H](O)[C@@H](COP(=O)(O)O)O[C@H]1n1ccc(N)nc1=O
The series is described as §3. Particulars: Homo sapiens; Huh-7. The gist of the method: as §2

Substrate in series [7]: Nc1ccn([C@H]2C[C@H](O)[C@@H](COP(=O)(O)O)O2)c(=O)n1
The series is described as §3. Particulars: Homo sapiens; Huh-7. In a few lines: as §2

Substrate in series [8]: O=c1ccn([C@@H]2O[C@H](COP(=O)(O)O)[C@@H](O)[C@H]2O)c(=O)[nH]1
Described as §3. Particulars: Homo sapiens; Huh-7. In a few lines:
as §2

Substrate in series [9]: O=c1ccn([C@@H]2O[C@H](CO)[C@@H](O)[C@H]2O)c(=O)[nH]1
The series can be described thus: Ratio of Kcat to Km for UCK1 activity expressed in Huh7 cells. As to conditions: Homo sapiens; Huh-7. The gist of the method:
(§4)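 His-tagged human UCK-1 cloned from Huh-7 cells, assayed at 25°C by pyruvate kinase/lactate dehydrogenase coupling, NADH oxidation at 340 nm. Buffer 64 mM Tris-HCl pH 7.5, 1 mM ATP, Mg2+, phosphoenolpyruvate. Enzyme 41 nM, or 410 nM for 2′-C-methyl cytidines. Substrate concentration varied. Steady-state parameters reported as mean ± SD.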

Substrate in series [10]: O=c1ccn([C@@H]2O[C@H](CO)[C@@H](O)[C@H]2O)c(=O)[nH]1
The series can be described thus: Activity of human UCK1 expressed in Huh7 cells assessed as phosphorylation by coupled enzyme assay. Particulars: Huh-7. In a few lines: as §4

B1: UMP-CMP kinase (Homo sapiens), P30085 (protein)
chain: MKPLVVFVLGGPGAGKGTQCARIVEKYGYTHLSAGELLRDERKNPDSQYGELIEKYIKEGKIVPVEITISLLKREMDQTMAANAQKNKFLIDGFPRNQDNLQGWNKTMDGKADVSFVLFFDCNNEICIERCLERGKSSGRSDDNRESLEKRIQTYLQSTKPIIDLYEEMGKVKKIDASKSVDEVFDEVVQIFDKEG
Turning to B1, the values for the Km in [1], in series [3] and in [4] were 56 µM, 837 µM and 151 µM, respectively. Moreover, the kcat in series [1] worked out at 30 s⁻¹; in series [2], 3.3 s⁻¹; in [3], 30 s⁻¹; in [4] it was 81 s⁻¹. Moreover, the kcat/Km in series [5] came to 540000 M⁻¹ s⁻¹; in series [6] it was 12000 M⁻¹ s⁻¹; in series [7] it was 36000 M⁻¹ s⁻¹; in [8], 540000 M⁻¹ s⁻¹.

B2: Uridine-cytidine kinase 1 (Homo sapiens), Q9HA47 (protein)
chain: MASAGGEDCESPAPEADRPHQRPFLIGVSGGTASGKSTVCEKIMELLGQNEVEQRQRKVVILSQDRFYKVLTAEQKAKALKGQYNFDHPDAFDNDLMHRTLKNIVEGKTVEVPTYDFVTHSRLPETTVVYPADVVLFEGILVFYSQEIRDMFHLRLFVDTDSDVRLSRRVLRDVRRGRDLEQILTQYTTFVKPAFEEFCLPTKKYADVIIPRGVDNMVAINLIVQHIQDILNGDICKWHRGGSNGRSYKRTFSEPGDHPGMLTSGKRSHLESSSRPH
For B2, in [9], the kcat/Km amounted to 1300 M⁻¹ s⁻¹. Also, in series [10], the Km was 407 µM and the kcat was determined as 0.51 s⁻¹.
